From ChEMBL document CHEMBL3608222, “Discovery and structure-guided optimization of tert-butyl 6-(phenoxymethyl)-3-(trifluoromethyl)benzoates as liver X receptor agonists” (Bioorg Med Chem Lett, 2015)
Activity calls are given as the source filed them. The calls are words filed in the database; no cut-off is given here.

How the values were obtained:
[1] = target: T1, Oxysterols receptor LXR-beta (Homo sapiens) (UniProt P55055); test: Agonist activity at human LXRbeta expressed in African green monkey kidney CV1 cells co-expressing pTAL-LXRE including LXR response element incubated for 20 hrs by luciferase reporter gene assay relative to T0901317; format: cell-based; conditions: CV-1
T1 sequence (whole entry): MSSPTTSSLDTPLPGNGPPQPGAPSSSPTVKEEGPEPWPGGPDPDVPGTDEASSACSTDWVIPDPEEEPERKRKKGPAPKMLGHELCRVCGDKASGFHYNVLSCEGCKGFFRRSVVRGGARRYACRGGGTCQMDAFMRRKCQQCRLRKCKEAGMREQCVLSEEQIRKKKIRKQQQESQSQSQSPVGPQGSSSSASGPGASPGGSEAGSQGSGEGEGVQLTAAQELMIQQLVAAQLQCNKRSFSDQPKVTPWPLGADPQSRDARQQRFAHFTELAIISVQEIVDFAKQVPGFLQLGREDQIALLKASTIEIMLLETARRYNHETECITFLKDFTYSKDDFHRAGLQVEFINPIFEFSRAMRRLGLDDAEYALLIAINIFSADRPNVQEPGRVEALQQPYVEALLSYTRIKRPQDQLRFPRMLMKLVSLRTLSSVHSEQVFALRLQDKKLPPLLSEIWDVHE
Method in brief: (§1)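 CV-1 cells grown in DMEM with 10% charcoal/dextran-treated FBS at 37 °C, seeded 20 h before transfection. Cells were lipofected with pcDNA-hLXRa or pcDNA-hLXRb plus the pTAL-LXRE luciferase reporter. After 3 h, medium was added, then compound in DMSO. Incubation about 20 h before luciferase luminescence read-out.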

[2] = target: T2, Oxysterols receptor LXR-alpha (Homo sapiens) (UniProt Q13133); test: Agonist activity at human LXRalpha expressed in African green monkey kidney CV1 cells co-expressing pTAL-LXRE including LXR response element incubated for 20 hrs by luciferase reporter gene assay relative to T0901317; format: cell-based; conditions: CV-1; method in brief: as §1
T2 sequence (whole entry): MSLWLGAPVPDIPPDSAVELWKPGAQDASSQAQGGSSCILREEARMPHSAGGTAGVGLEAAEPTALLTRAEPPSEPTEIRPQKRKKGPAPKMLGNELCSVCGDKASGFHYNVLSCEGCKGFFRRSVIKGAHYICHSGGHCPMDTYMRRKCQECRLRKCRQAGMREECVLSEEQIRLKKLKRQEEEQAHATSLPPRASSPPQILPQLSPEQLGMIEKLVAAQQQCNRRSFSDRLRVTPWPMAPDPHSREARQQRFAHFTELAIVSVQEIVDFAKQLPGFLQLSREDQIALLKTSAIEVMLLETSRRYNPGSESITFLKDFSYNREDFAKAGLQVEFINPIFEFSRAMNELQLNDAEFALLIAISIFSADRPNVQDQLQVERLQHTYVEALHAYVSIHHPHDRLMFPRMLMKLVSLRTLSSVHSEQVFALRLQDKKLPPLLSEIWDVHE

[3] = target: T3, Oxysterols receptor LXR-beta (Homo sapiens, UniProt P55055); test: Agonist activity at human LXRbeta expressed in African green monkey kidney CV1 cells co-expressing pTAL-LXRE including LXR response element incubated for 20 hrs by luciferase reporter gene assay; format: cell-based, CV-1; method in brief: as §1
T3 sequence (P55055 whole entry): T1 sequence (whole entry)

[4] = target: Retinoic acid receptor RXR-alpha/oxysterols receptor LXR-beta (Homo sapiens, UniProt P55055); test: Binding affinity to His-LXRbeta/FLAG-RXRalpha (unknown origin) by FITC-labeled T0901317 based fluorescence polarization assay; format: protein-complex assay
Chain of Retinoic acid receptor RXR-alpha/oxysterols receptor LXR-beta (P19793 whole entry, one chain of several): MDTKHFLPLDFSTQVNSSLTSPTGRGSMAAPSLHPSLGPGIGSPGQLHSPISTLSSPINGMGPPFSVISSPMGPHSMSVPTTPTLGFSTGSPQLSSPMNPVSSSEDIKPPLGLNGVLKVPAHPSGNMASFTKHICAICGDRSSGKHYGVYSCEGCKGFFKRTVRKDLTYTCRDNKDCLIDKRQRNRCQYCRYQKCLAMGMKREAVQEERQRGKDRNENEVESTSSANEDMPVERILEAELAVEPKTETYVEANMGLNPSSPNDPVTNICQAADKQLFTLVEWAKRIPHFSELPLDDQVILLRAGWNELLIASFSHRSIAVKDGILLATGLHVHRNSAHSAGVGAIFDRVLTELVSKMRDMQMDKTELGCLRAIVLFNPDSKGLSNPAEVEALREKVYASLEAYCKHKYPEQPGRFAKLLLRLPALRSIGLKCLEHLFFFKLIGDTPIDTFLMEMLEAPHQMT

[5] = Cmax in mouse at 10 mg/kg, po; format: ADME, organism-based; parameters: dose 10 mg/kg, route oral; conditions: in vivo
Method in brief: (§2)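 Mice given a single oral dose of 10 mg/kg. Plasma concentration measured in µg/ml as Cmax and at 6 h.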

[6] = target: Retinoic acid receptor RXR-alpha/oxysterols receptor LXR-alpha (Homo sapiens, UniProt Q13133); test: Binding affinity to His-LXRalpha/FLAG-RXRalpha (unknown origin) by FITC-labeled T0901317 based fluorescence polarization assay; format: protein-complex assay
Chain of Retinoic acid receptor RXR-alpha/oxysterols receptor LXR-alpha (P19793 whole entry, one chain of several): as above

[7] = Plasma concentration in mouse at 10 mg/kg, po measured at 6 hrs; format: ADME, organism-based; method in brief: as §2
[8] = target: T4, Oxysterols receptor LXR-alpha (Homo sapiens, UniProt Q13133); test: Agonist activity at human LXRalpha expressed in African green monkey kidney CV1 cells co-expressing pTAL-LXRE including LXR response element incubated for 20 hrs by luciferase reporter gene assay; format: cell-based, CV-1
T4 sequence (Q13133 whole entry): T2 sequence (whole entry)

RAW264.7 [9] = test: […] of cholesterol efflux in mouse RAW264.7 cells at 1 uM using [4-14C]-cholesterol incubated for 24 hrs by scintillation counting method relative to T0901317; format: functional
Method in brief: (§3)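 RAW264.7 cells were labeled 2 days with 0.2 µCi/ml [4-14C]-cholesterol in DMEM/1% FBS and washed with 0.2% BSA/PBS. Medium with or without 10 µg/ml apoAI was added, with compound (final 0.01–1 µM) or DMSO, for about 24 h. Medium and cell radioactivity were counted. ApoAI-dependent efflux % = efflux(+apoAI) minus mean efflux(−apoAI); % efficacy is given at the stated concentration.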

RAW264.7 [10] = test: […] of cholesterol efflux in mouse RAW264.7 cells at 0.1 using [4-14C]-cholesterol incubated for 24 hrs by scintillation counting method relative to T0901317; format: functional; method in brief: as §3
Mus musculus [11] = test: Toxicity in C57Bl/6 mouse assessed as effect on plasma triglyceride levels at 1 mg/kg, po dosed daily for 7 days; format: organism-based; conditions: in vivo, 168 h
Method in brief: (§4)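 C57Bl/6 mice dosed daily by oral gavage at 1 mg/kg for 7 days, n = 5/group. Liver FAS and SCD-1 mRNA and plasma TG were then measured. Groups compared with vehicle by Dunnett's test, p <0.05.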

Mus musculus [12] = test: Effect on SCD1 mRNA expression in C57Bl/6 mouse liver at 1 mg/kg, po dosed daily for 7 days; format: functional, organism-based; method in brief: as §4
Cynomolgus monkey [13] = test: Increase in ABCA1 mRNA expression in cynomolgus monkey blood at 0.1 to 10 mg/kg, po dosed daily for 14 days measured on day 1; format: functional, organism-based; conditions: Macaca fascicularis
Method in brief: (§5)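 Cynomolgus monkeys dosed daily by oral gavage at 0, 0.1, 0.3, 1, 3 or 10 mg/kg for 14 days, n = 6/group. Blood ABCA1 mRNA was measured on Day 1 and Day 14; plasma triglyceride was measured after single and repeated dosing. Mean + SE.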

Cynomolgus monkey [14] = test: Increase in ABCA1 mRNA expression in cynomolgus monkey blood at 0.1 to 10 mg/kg, po dosed daily for 14 days measured on day 14; format: functional, organism-based; conditions: Macaca fascicularis; method in brief: as §5
Cynomolgus monkey [15] = test: Toxicity in cynomolgus monkey assessed as effect on plasma triglyceride levels at 0.1 to 10 mg/kg, po administered as single dose; format: organism-based, Macaca fascicularis; conditions: in vivo; method in brief: as §5
Cynomolgus monkey [16] = test: Toxicity in cynomolgus monkey assessed as effect on plasma triglyceride levels at 0.1 to 10 mg/kg, po dosed daily for 14 days; format: organism-based, Macaca fascicularis; conditions: in vivo, 336 h; method in brief: as §5
Mus musculus [17] = test: Effect on FAS mRNA expression in C57Bl/6 mouse liver at 1 mg/kg, po dosed daily for 7 days; format: functional, organism-based; method in brief: as §4

Compound | Efficacy [1] | Efficacy [2] | EC50 [3] | Ki [4] | Ki [6] | EC50 [8] | other results
CC(=O)N(C)c1ccc(OCc2ccc(C(F)(F)F)cc2C(=O)OC(C)(C)C)cc1 | 28% | 27% | 210 nM | 180 nM | 870 nM | 310 nM | Cmax [5]: 1700 ng/mL; concentration at 6 h [7]: 1000 ng/mL
CC(C)(C)OC(=O)c1cc(C(F)(F)F)ccc1COc1ccc(CCCCC(=O)O)cc1 | – | – | – | 630 nM | – | – | –
CN(C(=O)CCC(=O)O)c1ccc(OCc2ccc(C(F)(F)F)cc2C(=O)OC(C)(C)C)cc1 | – | – | – | 660 nM | 4000 nM | – | –
CC(C)(C)OC(=O)c1cc(C(F)(F)F)ccc1COc1ccc(-c2cccc(CC(=O)O)c2)cc1 | – | – | – | 360 nM | 5100 nM | – | –
CC(C)(C)OC(=O)c1c(COc2ccc(-c3cccc(CC(=O)O)c3)cc2)ccc(C(F)(F)F)c1O | 27% | 39% | 530 nM | – | – | 1300 nM | Efficacy (RAW264.7 [9]): 58%; Efficacy (RAW264.7 [10]): 3%
CC(C)(C)OC(=O)c1cc(C(F)(F)F)ccc1COc1ccc(CCCC(=O)O)cc1 | – | – | – | 4900 nM | – | – | –
CC(C)(C)OC(=O)c1cc(C(F)(F)F)ccc1COc1ccc(-c2ccc(C(=O)O)cc2)cc1 | – | – | – | > 10000 nM | > 10000 nM | – | –
CC(C)(C)OC(=O)c1cc(C(F)(F)F)ccc1COc1ccc(-c2cccc(C(=O)O)c2)cc1 | – | – | – | 3400 nM | 6300 nM | – | –
CC(C)(C)OC(=O)c1cc(C(F)(F)F)ccc1COc1ccc(CCCCCC(=O)O)cc1 | – | – | – | 1200 nM | 8600 nM | – | –
CC(=O)N(C)c1ccc(OCc2ccc(C(F)(F)F)c(O)c2C(=O)OC(C)(C)C)cc1 | 76% | 89% | 260 nM | 170 nM | 270 nM | 280 nM | Cmax [5]: 1000 ng/mL; concentration at 6 h [7]: 670 ng/mL
CC(C)(C)OC(=O)c1c(COc2ccc(-c3ccc(CC(=O)O)cc3)cc2)ccc(C(F)(F)F)c1O | 51% | 79% | 160 nM | – | – | 510 nM | Activity (Mus musculus [11]): Non-toxic; Activity (Mus musculus [12]): inactive; Activity (Cynomolgus monkey [13]): Dose-dependent effect; Efficacy (RAW264.7 [9]): 69%; Cmax [5]: 8900 ng/mL; Efficacy (RAW264.7 [10]): 57%; concentration at 6 h [7]: 5300 ng/mL; Activity (Cynomolgus monkey [14]): Dose-dependent effect; Activity (Cynomolgus monkey [15]): Non-toxic; Activity (Cynomolgus monkey [16]): Non-toxic; Activity (Mus musculus [17]): inactive
CC(C)(C)OC(=O)c1cc(C(F)(F)F)ccc1COc1ccc(-c2ccc(CC(=O)O)cc2)cc1 | – | – | – | 260 nM | 1000 nM | – | –
